Data from ChEMBL document CHEMBL2331329, “Synthesis and biological evaluation of 2-(alkoxycarbonyl)-3-anilinobenzo[b]thiophenes and thieno[2,3-b]pyridines as new potent anticancer agents” (J Med Chem, 2013).

Test system: HeLa
Experiment: Induction of apoptosis in human HeLa cells assessed as early apoptotic cells at 10 to 100 nM by annexin V-FITC and propidium iodide staining-based flow cytometry
Type: functional, cell-based
Conditions: TDE = time-dependent effect
Summary of the method: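 HeLa cells treated 24 or 48 h, then co-labelled with annexin-V–FITC and propidium iodide. Flow cytometry with 488 nm excitation and emission at 525 nm (FITC) and 585 nm (PI); early apoptotic cells counted as annexin-V+/PI−. Mean ± SEM of three independent experiments.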

COC(=O)c1sc2cc(OC)ccc2c1Nc1cc(OC)c(OC)c(OC)c1
Activity: tde
